According to paper PMC7790123 (Psychopharmacology, 2020):

Experiments:
[1] = Drug concentration in free plasma and CSF after dosing; format: in vivo, rat; settings: for Drug Concentration CSF: 15 mg/kg ip
In short: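 After 1 h acclimation, rats received vehicle or test compound, suspended in 0.1% Tween80, 0.1% silicone antifoam and 1% methylcellulose in water, given ip at 5 mL/kg. At 1 or 4 h, rats were anaesthetised with isoflurane and sampled. Blood was spun at 2000 g, 4°C, 10 min for plasma. CSF and plasma were stored at −80°C, then compound levels were measured by LC-MS/MS.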

COMT = target: T1, COMT (Rattus norvegicus, UniProt P22734); experiment: Frontal cortex microdialysis: DA, HVA and DOPAC in extracellular fluid; format: in vivo; settings: 20 min samples for 2 h after dosing, vs vehicle
T1 sequence (P22734 44-264 limits assumed): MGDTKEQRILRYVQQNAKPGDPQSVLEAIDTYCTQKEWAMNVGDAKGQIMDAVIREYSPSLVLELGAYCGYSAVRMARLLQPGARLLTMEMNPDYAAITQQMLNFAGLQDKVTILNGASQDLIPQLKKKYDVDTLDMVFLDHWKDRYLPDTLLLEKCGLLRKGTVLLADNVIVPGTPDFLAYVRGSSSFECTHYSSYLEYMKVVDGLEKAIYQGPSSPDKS

rats = experiment: Attentional set-shifting task; format: in vivo, rat; settings: 15 mg/kg ip, male rats, dosed 1 h before testing, vs vehicle
In short: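 Rats were handled 1 min at least three times in the week before testing. The test compound was suspended in 0.1% Tween80, 0.1% silicone antifoam and 1% methylcellulose in water and given ip at 5 mL/kg, 1 h before testing. Over four days: pre-habituation, habituation, training, then a single test of seven discriminations (SD, CD, CDR, ID, IDR, ED, EDR). The first four trials were unscored; criterion was six consecutive correct. Analysis: two-way repeated-measures ANOVA with Tukey post hoc.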

[2] = male, rat, plasma (free, unbound concentration), intraperitoneal, 15 mg/kg

Question: Which “Drug Concentration CSF” value ([1]; female rats, 4 h) does the source give for `Cc1ccc(C(=O)c2cc(O)c(O)c([N+](=O)[O-])c2)cc1` [Tolcapone, tolcapone] here?
Answer: BLQ

Question: What about the “Drug Concentration CSF” value ([1]; male rats, 1 h) of the same compound?
Answer: BLQ

Question: And the “Drug Concentration CSF” value ([1]; male rats, 4 h)?
Answer: BLQ

Question: And the concentration at 4 h ([1]; female, rat, plasma (free, unbound concentration), intraperitoneal, 15 mg/kg)?
Answer: 10 nM

Question: And the concentration at 1 h [1, 2]?
Answer: 35 nM

Question: And the concentration at 4 h [1, 2]?
Answer: 4 nM

Question: And the “extracellular DOPAC concentration, frontal cortex” value (COMT)?
Answer: significantly increased DOPAC for the 40–120-min time points

Question: And the “extracellular HVA concentration, frontal cortex” value (COMT)?
Answer: significantly decreased HVA for the 40–120-min time points

Question: And the “ASST performance (trials to criterion), ED stage” value (rats)?
Answer: improved ED stage performance
